Assay results gathered from unrelated publications.
Protocols differ between the studies behind these lines.
MET M1250T: Hepatocyte growth factor receptor (MET, Homo sapiens, UniProt P08581, M1250T)
MET: Hepatocyte growth factor receptor (MET, Homo sapiens, UniProt P08581)

| Compound | target | test | conditions | quantity | result |
| --- | --- | --- | --- | --- | --- |
| CC(=O)Nc1c(C(C)=O)c(=O)n(C)c2nc(-c3ccc(Cl)cc3Cl)c(-c3ccc(Cl)cc3)cc12 | MET M1250T | cell-free assay, competition with immobilised ligand | 1 µM | remaining binding | 100% |
| Cc1cc(NC(=O)c2cccc3cc(-c4cccc5[nH]nc(N)c45)ccc23)ccc1F | MET M1250T | enzyme activity, inhibitor | 0.1 µM | activity vs control | 113% |
| O=S(=O)(NC1CCC(c2cc(F)ccc2F)(S(=O)(=O)c2ccc(Cl)cc2)CC1)C(F)(F)F (stereo not drawn) | MET | cell-free assay, competition with immobilised ligand | 1 µM | remaining binding | 100% |
| Cc1ccc(NC(=O)c2ccc(C)c(C(F)(F)F)c2)cc1C#Cc1nn(C2CCC(O)CC2)c2ncnc(N)c12 (stereo not drawn) | Hepatocyte growth factor receptor (MET, Homo sapiens, UniProt P08581, D1228N) | cell-free assay | 10 µM | remaining signal | 103% |
| CNC(=O)c1cc2c(Oc3ccc(NC(=O)C4(C(=O)Nc5ccc(F)cc5)CC4)cc3)ccnc2cc1OC | Hepatocyte growth factor receptor (MET, Homo sapiens, UniProt P08581, Y1230H) | enzyme activity, inhibitor, radiometric | 1 µM | inhibition | 99% |
| N[C@H]1CCN(c2nccc(-c3cnn4ncccc34)n2)C1 | MET M1250T | binding | 1 µM | remaining binding | 100% |
| Cc1cnc(NC2CCOCC2)nc1-n1cnc(C(=O)NC(CN)c2cc(F)cc(Cl)c2)c1 (stereo not drawn) | Hepatocyte growth factor receptor (MET, Homo sapiens, UniProt P08581, Y1230D) | enzyme activity, inhibitor, radiometric | 1 µM | remaining activity | 97% |
| COCCOc1nc(-c2ccc(Cl)nc2)nc2c1CN(C(=O)c1ncn3ccccc13)CC2 | MET | cell-free assay, competition with immobilised ligand | 0.1 µM | remaining binding | 100% |
| C[C@@H]1CCN(c2nccc(-c3cnn4ncccc34)n2)C1 | MET | binding | 1 µM | remaining binding | 84% |
